In ChEMBL document CHEMBL1909586 (Eur J Med Chem, 2011):

Tests used:
[1] = molecular target: T1, Acetylcholinesterase (Homo sapiens, UniProt P22303); assay: Inhibition of human […] recombinant AChE after 20 mins using acetylthiocholine iodide as a substrate by Ellman's assay
[2] = molecular target: Cholinesterase (Homo sapiens, UniProt P06276); assay: Inhibition of human serum recombinant BChE after 20 mins using butyrylthiocholine iodide as a substrate by Ellman's assay
[3] = system: SH-SY5Y; assay: Antioxidant activity in human SH-SY5Y cells assessed as inhibition of tert-butyl hydroperoxide-induced intracellular ROS production at 10 uM after 24 hrs using DCFH-DA by fluorescence assay (reference value: 82.4 +/- 6.6 %); type: functional; design: scale not given: the % may be the effect or the level left
[4] = system: SH-SY5Y; assay: Cytotoxicity against human SH-SY5Y cells assessed as reduction in cell viability at 50 uM after 24 hrs by MTT assay; type: cell-based
Summary of the method: (§1)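 Cells were SH-SY5Y, grown in DMEM with 10% fetal calf serum and 2 mM glutamine, seeded at 2 × 10^5 cells/well and allowed 24 h at 37 °C/5% CO2. Compound-containing media (0.1–50 µM) were applied for 24 h. After a PBS wash, cells took up MTT (5 mg/mL in PBS) for 4 h. Formazan was dissolved in isopropanol and read at 405 nm. Viability is given as % of control cells.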

[5] = system: SH-SY5Y; assay: Antioxidant activity in human SH-SY5Y cells assessed as inhibition of tert-butyl hydroperoxide-induced intracellular ROS production at 5 uM after 24 hrs using DCFH-DA by fluorescence assay (reference value: 82.4 +/- 6.6 %); type: functional; design: scale not given: the % may be the effect or the level left
[6] = system: SH-SY5Y; assay: Antioxidant activity in human SH-SY5Y cells assessed as inhibition of tert-butyl hydroperoxide-induced intracellular ROS production at 1 uM after 24 hrs using DCFH-DA by fluorescence assay (reference value: 82.4 +/- 6.6 %); type: functional; design: scale not given: the % may be the effect or the level left
[7] = system: SH-SY5Y; assay: Cytotoxicity against human SH-SY5Y cells at 0.1 to 50 uM after 24 hrs by MTT assay; type: cell-based; summary of the method: as §1
[8] = system: SH-SY5Y; assay: Antioxidant activity in human SH-SY5Y cells assessed as inhibition of tert-butyl hydroperoxide-induced intracellular ROS production at 50 uM after 24 hrs using DCFH-DA by fluorescence assay (reference value: 82.4 +/- 6.6 %); type: functional; design: scale not given: the % may be the effect or the level left
[9] = molecular target: T1, Acetylcholinesterase; assay: Inhibition of human AChE-induced amyloid beta (1 to 40) aggregation at 100 uM after 24 hrs by thioflavin T based fluorometric assay

Cholinesterase, sequence (P06276 whole entry): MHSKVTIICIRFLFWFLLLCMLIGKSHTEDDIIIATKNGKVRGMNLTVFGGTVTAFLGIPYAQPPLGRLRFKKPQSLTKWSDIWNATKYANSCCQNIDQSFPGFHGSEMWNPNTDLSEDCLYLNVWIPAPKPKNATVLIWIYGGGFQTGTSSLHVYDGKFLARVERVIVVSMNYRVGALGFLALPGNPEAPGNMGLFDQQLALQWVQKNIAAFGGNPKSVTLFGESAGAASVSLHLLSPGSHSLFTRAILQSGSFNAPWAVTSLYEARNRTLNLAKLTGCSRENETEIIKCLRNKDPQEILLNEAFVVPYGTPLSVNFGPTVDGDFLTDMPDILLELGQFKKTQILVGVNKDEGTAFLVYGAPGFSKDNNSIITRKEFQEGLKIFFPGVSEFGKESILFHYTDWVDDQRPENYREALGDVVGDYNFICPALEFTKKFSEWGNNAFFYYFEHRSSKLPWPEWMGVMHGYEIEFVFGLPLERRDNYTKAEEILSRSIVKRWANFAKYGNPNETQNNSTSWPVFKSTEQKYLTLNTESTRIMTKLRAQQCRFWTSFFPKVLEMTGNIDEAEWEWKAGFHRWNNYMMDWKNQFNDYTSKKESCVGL
T1 sequence (P22303 whole entry): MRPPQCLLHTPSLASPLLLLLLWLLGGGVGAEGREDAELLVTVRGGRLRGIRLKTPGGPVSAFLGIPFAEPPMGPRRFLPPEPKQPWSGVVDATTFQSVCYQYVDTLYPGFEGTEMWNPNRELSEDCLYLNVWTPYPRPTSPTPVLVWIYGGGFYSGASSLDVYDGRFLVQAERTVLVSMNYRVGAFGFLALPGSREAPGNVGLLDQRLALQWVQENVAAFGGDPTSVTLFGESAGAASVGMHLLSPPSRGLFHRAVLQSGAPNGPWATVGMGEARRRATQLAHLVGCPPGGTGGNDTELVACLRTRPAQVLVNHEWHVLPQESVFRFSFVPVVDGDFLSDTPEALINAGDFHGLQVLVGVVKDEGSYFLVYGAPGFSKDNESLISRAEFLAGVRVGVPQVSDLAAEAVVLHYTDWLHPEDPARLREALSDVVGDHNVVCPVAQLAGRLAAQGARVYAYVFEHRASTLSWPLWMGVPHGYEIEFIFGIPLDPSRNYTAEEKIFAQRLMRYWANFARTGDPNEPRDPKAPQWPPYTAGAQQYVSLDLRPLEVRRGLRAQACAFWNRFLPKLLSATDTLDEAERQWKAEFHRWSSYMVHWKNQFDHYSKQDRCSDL

O=C(CCCC[C@H]1CCSS1)NCCCNc1c2c(nc3cc(Cl)ccc13)CCCC2
IC50 [1]: 0.471 nM | IC50 [2]: 12.1 nM

O=C(CCCC[C@@H]1CCSS1)NCCCNc1c2c(nc3cc(Cl)ccc13)CCCC2
IC50 [2]: 12.6 nM

O=C(CCCCc1cccs1)NCCCNc1c2c(nc3cc(Cl)ccc13)CCCC2
Activity [3]: 80.2% | Activity [4]: 80% | Activity [5]: 79.8% | Activity [6]: 81%

COc1cccc(C(C)N(C)CCCNC(=O)CCCCC2CCSS2)c1 (mixture of isomers)
Activity [3]: 68.8% | Activity [5]: 80% | Activity [6]: 82.5% | Activity [7]: Non-toxic | Activity [8]: 46.4%

CC(c1cccc(OCCCNC(=O)CCCCC2CCSS2)c1)N(C)C (mixture of isomers)
Activity [3]: 48% | Activity [5]: 76.8% | Activity [6]: 80.3% | Activity [7]: Non-toxic | Activity [8]: 34.4%

COc1cc2nc(Cl)nc(NCCCNC(=O)CCCCC3CCSS3)c2cc1OC (racemic)
Activity [3]: 63.4% | IC50 [2]: 205000 nM | Activity [4]: 30% | Activity [5]: 73.5% | Activity [6]: 82%

CCN(CCCCCCNC(=O)CCCCC1CCSS1)Cc1ccccc1OC (racemic)
inhibition [9]: 16.8% | Activity [3]: 69.6% | Activity [5]: 75.8% | Activity [6]: 80.8% | Activity [7]: Non-toxic | Activity [8]: 37.6%

O=C(CCCCC1CCSS1)NCCCNc1c2c(nc3cc(Cl)ccc13)CCCC2 (racemic) [LIPOCRINE]
inhibition [9]: 61.8% | Activity [3]: 50% | Activity [5]: 65% | Activity [6]: 83.2% | Activity [8]: 31%
